Results: publication PMC4929832 (Nature, 2016)

Legend:
[1] = target: HIPK2 (Homo sapiens, UniProt Q9H2X6); assay: kinase panel; assay type: biochemical
[2] = target: SIK (Homo sapiens, UniProt P57059); assay: kinase panel; assay type: biochemical
[3] = target: RSK2 (Homo sapiens, UniProt P51812); assay: kinase panel; assay type: biochemical
[4] = target: KIT (Homo sapiens, UniProt P10721); assay: kinase panel; assay type: biochemical
[5] = target: FGR (Homo sapiens, UniProt P09769); assay: kinase panel; assay type: biochemical
[6] = target: TXK (Homo sapiens, UniProt P42681); assay: kinase panel; assay type: biochemical
[7] = target: MSK2 (Homo sapiens, UniProt O75676); assay: kinase panel; assay type: biochemical
[8] = target: T1, Progesterone Receptor (Homo sapiens, UniProt P06401); assay: Progesterone Receptor antagonist assay; assay type: cell-based
[9] = target: PAK1 (Homo sapiens, UniProt Q13153); assay: kinase panel; assay type: biochemical
[10] = target: PDGFR-BETA (Homo sapiens, UniProt P09619); assay: kinase panel; assay type: biochemical
[11] = target: AXL (Homo sapiens, UniProt P30530); assay: kinase panel; assay type: biochemical
[12] = target: AURORA-A (Homo sapiens, UniProt O14965); assay: kinase panel; assay type: biochemical
[13] = target: P70S6K2 (Homo sapiens, UniProt Q9UBS0); assay: kinase panel; assay type: biochemical
[14] = target: NDR1 (Homo sapiens, UniProt Q15208); assay: kinase panel; assay type: biochemical
[15] = target: Muscarinic M2 (Homo sapiens, UniProt P08172); assay: Muscarinic M2 calcium flux assay with ATP priming; assay type: cell-based
[16] = target: Phosphodiesterase 4D (Homo sapiens, UniProt Q08499); assay: Phosphodiesterase 4D assay; assay type: biochemical
[17] = target: Adenosine 2A receptor (Homo sapiens, UniProt P29274); assay: Adenosine 2A receptor binding assay
[18] = target: PRKD1 (Homo sapiens, UniProt Q15139); assay: kinase panel; assay type: biochemical
[19] = target: T1, Progesterone Receptor; assay: Progesterone Receptor agonist assay; assay type: cell-based
[20] = target: PKACB (Homo sapiens, UniProt P22694); assay: kinase panel; assay type: biochemical
[21] = target: FLT-1 (Homo sapiens, UniProt P17948); assay: kinase panel; assay type: biochemical
[22] = target: PAK6 (Homo sapiens, UniProt Q9NQU5); assay: kinase panel; assay type: biochemical
[23] = target: JNK1 (Homo sapiens, UniProt P45983); assay: kinase panel; assay type: biochemical
[24] = target: MAPK1 (Homo sapiens, UniProt P28482); assay: kinase panel; assay type: biochemical
[25] = target: CAMK4 (Homo sapiens, UniProt Q16566); assay: kinase panel; assay type: biochemical
[26] = target: PIM2 (Homo sapiens, UniProt Q9P1W9); assay: kinase panel; assay type: biochemical
[27] = target: PKA (Homo sapiens, UniProt P17612); assay: kinase panel; assay type: biochemical
[28] = target: PAK3 (Homo sapiens, UniProt O75914); assay: kinase panel; assay type: biochemical
[29] = target: FLT-3 (Homo sapiens, UniProt P36888); assay: kinase panel; assay type: biochemical
[30] = target: PKC-ALPHA (Homo sapiens, UniProt P17252); assay: kinase panel; assay type: biochemical
[31] = target: PKC-GAMMA (Homo sapiens, UniProt P05129); assay: kinase panel; assay type: biochemical
[32] = target: CDK6-CYCLIND3 (Homo sapiens, UniProt Q00534); assay: kinase panel; assay type: biochemical
[33] = target: DAPK1 (Homo sapiens, UniProt P53355); assay: kinase panel; assay type: biochemical
[34] = test system: exon19del/T790M EGFR mutant lung tumors (genetically engineered mice); assay: Mouse efficacy study, tumor volume by MRI; assay type: in vivo; conditions: EAI045 60 mg/kg with cetuximab 1 mg I.P. every other day
In short: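 Transgenic lung tumors were induced at 6 weeks of age: exon19del/T790M mice by doxycycline diet, L858R/T790M/C797S mice by intranasal Ad-Cre. The test compound in 10% NMP/90% PEG-300 was given at 60 mg/kg daily by oral gavage. […] MRI ran at baseline and every 2 weeks, and tumor volume was quantified in 3D at 4 weeks. Cohorts were non-blinded and not randomized.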

[35] = target: PKN2 (Homo sapiens, UniProt Q16513); assay: kinase panel; assay type: biochemical
[36] = target: DYRK3 (Homo sapiens, UniProt O43781); assay: kinase panel; assay type: biochemical
[37] = target: TSSK2 (Homo sapiens, UniProt Q96PF2); assay: kinase panel; assay type: biochemical
[38] = target: TEC (Homo sapiens, UniProt P42680); assay: kinase panel; assay type: biochemical
[39] = target: SRC (Homo sapiens, UniProt P12931); assay: kinase panel; assay type: biochemical
[40] = target: BRK (Homo sapiens, UniProt Q13882); assay: kinase panel; assay type: biochemical
[41] = target: EPH-B2 (Homo sapiens, UniProt P29323); assay: kinase panel; assay type: biochemical
[42] = target: LCK (Homo sapiens, UniProt P06239); assay: kinase panel; assay type: biochemical
Sequence of LCK (P06239 whole entry): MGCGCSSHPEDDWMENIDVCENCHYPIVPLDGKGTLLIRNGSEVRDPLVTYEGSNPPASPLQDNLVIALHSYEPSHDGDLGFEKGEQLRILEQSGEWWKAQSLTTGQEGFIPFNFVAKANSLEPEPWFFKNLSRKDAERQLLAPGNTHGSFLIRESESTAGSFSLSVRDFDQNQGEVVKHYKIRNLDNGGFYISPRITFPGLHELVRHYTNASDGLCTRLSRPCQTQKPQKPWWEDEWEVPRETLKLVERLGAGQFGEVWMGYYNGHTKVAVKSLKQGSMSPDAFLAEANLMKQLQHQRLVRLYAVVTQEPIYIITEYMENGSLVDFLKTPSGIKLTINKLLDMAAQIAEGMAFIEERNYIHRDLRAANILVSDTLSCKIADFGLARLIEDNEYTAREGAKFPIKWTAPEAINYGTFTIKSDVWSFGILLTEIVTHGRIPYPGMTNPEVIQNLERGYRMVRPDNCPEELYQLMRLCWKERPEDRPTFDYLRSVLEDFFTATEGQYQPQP

T1 sequence (P06401 whole entry, species assumed): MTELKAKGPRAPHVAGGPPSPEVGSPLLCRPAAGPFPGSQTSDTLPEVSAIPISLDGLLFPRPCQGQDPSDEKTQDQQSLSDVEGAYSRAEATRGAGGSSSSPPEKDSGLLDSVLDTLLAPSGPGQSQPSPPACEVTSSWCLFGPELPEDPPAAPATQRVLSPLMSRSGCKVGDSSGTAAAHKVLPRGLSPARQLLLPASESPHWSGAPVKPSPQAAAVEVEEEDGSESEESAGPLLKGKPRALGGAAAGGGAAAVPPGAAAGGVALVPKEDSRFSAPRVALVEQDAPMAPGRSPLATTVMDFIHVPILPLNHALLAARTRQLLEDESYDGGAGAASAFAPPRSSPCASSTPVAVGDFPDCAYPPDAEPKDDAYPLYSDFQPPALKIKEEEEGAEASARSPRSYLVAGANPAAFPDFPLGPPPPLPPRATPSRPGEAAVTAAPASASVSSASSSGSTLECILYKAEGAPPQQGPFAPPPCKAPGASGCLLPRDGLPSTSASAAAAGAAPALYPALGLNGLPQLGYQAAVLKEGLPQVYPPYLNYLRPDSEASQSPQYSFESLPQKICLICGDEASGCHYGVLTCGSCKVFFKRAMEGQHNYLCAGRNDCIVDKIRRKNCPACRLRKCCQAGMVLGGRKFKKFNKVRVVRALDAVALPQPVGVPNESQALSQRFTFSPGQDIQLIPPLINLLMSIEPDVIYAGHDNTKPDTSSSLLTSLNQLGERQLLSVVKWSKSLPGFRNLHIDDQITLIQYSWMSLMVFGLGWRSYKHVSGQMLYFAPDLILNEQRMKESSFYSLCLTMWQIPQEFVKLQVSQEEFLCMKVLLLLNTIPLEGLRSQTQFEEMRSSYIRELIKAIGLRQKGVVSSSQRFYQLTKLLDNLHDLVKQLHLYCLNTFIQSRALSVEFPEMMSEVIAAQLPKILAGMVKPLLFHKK
Sequence of FLT-3 (P36888 27-993): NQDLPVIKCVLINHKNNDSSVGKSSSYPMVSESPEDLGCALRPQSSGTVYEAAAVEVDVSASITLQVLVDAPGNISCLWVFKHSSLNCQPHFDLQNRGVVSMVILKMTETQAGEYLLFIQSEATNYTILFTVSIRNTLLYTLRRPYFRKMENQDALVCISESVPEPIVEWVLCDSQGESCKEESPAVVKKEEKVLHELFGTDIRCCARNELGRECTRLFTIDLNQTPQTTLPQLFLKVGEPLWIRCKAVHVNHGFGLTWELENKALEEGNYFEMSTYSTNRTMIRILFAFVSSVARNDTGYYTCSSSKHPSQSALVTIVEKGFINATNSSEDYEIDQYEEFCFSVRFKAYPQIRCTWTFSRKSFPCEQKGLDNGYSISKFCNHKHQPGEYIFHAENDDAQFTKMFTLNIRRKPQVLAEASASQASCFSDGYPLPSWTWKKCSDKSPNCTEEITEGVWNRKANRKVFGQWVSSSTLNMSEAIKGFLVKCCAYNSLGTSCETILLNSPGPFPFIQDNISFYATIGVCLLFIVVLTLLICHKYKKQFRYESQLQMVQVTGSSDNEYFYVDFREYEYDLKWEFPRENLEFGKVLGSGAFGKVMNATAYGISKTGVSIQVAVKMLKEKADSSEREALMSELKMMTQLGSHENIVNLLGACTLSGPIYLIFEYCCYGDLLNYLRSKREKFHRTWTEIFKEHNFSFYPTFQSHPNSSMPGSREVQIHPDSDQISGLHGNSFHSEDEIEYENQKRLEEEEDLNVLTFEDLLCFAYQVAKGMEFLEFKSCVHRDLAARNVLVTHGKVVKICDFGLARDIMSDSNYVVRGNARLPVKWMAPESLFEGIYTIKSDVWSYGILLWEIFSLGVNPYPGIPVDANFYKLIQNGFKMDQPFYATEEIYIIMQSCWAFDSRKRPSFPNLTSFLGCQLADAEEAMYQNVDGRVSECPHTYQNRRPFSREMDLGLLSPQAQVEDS
Sequence of DYRK3 (O43781 whole entry): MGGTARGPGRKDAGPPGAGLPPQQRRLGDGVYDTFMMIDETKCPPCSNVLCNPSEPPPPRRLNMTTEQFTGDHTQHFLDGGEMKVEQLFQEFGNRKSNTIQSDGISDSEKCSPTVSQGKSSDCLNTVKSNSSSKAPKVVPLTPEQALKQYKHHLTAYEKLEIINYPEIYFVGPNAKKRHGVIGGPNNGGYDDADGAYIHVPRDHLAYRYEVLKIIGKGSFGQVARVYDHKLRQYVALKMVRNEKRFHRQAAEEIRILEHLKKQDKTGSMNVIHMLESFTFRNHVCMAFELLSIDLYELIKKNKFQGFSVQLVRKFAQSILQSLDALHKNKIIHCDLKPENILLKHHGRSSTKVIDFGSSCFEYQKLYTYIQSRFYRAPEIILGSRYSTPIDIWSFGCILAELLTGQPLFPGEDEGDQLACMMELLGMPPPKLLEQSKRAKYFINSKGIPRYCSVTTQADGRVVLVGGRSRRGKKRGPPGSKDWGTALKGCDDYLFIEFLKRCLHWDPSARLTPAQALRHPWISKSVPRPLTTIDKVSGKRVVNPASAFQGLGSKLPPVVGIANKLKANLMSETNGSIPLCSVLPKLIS
Sequence of PAK1 (Q13153 whole entry): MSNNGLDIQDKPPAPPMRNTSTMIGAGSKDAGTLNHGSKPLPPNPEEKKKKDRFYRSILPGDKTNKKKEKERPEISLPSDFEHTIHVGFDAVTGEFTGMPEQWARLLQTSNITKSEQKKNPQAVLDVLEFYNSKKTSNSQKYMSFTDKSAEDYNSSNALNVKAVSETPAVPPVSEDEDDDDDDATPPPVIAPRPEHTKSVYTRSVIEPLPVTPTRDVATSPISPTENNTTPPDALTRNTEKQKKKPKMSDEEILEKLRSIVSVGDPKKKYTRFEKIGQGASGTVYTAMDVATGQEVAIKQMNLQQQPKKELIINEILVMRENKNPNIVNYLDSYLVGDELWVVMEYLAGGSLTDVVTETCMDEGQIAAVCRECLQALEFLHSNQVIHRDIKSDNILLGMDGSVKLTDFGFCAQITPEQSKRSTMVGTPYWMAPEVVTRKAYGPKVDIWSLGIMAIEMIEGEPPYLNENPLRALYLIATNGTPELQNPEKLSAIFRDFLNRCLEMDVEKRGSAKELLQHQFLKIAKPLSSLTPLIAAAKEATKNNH
Sequence of FGR (P09769 whole entry): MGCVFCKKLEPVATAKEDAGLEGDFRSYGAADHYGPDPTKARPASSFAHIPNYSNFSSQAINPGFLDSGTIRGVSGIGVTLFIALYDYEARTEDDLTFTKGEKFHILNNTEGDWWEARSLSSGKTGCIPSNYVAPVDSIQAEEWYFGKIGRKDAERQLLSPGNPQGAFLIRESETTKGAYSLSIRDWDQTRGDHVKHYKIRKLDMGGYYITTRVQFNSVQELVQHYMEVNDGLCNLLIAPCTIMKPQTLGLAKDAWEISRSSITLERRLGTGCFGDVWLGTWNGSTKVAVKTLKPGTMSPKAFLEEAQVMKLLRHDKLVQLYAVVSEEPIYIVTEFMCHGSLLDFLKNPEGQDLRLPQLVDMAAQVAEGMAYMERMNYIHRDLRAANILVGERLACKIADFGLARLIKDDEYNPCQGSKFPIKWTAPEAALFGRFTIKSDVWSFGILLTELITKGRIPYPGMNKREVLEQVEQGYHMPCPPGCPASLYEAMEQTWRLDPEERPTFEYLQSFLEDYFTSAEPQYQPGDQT
Sequence of AXL (P30530 26-894): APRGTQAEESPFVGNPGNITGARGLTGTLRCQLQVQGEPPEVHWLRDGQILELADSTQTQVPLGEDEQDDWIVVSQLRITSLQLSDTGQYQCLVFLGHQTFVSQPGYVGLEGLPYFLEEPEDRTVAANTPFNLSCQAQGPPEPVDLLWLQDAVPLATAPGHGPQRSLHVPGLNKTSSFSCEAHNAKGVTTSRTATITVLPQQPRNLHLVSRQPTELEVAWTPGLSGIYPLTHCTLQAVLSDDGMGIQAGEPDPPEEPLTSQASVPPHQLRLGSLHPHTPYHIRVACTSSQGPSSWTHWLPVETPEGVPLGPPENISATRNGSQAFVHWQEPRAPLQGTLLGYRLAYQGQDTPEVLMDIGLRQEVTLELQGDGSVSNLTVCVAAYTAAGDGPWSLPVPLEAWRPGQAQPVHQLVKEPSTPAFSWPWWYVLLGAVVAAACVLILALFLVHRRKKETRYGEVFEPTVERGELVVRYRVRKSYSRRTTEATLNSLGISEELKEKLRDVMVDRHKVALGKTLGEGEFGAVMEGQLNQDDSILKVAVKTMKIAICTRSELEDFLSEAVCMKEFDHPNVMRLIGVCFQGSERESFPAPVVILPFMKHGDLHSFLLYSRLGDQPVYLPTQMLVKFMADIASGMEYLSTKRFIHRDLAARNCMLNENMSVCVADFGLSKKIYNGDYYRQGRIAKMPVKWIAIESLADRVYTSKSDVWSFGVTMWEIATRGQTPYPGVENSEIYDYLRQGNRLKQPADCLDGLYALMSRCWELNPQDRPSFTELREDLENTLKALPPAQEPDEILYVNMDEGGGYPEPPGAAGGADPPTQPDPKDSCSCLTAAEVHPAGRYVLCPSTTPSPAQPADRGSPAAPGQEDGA

- inhibition at 1 µM [1]: 2%
- inhibition at 1 µM [2]: 0%
- inhibition at 1 µM [3]: 0%
- inhibition at 1 µM [4]: 0%
- inhibition at 1 µM [5]: 0%
- inhibition at 1 µM [6]: 0%
- inhibition at 1 µM [7]: 2%
- IC50 [8]: > 30 µM
- inhibition at 1 µM [9]: 0%
- inhibition at 1 µM [10]: 4%
- inhibition at 1 µM [11]: 4%
- inhibition at 1 µM [12]: 0%
- inhibition at 1 µM [13]: 0%
- inhibition at 1 µM [14]: 2%
- IC50 [15]: > 30 µM
- IC50 [16]: > 30 µM
- IC50 [17]: > 30 µM
- inhibition at 1 µM [18]: 0%
- IC50 [19]: > 30 µM
- inhibition at 1 µM [20]: 0%
- inhibition at 1 µM [21]: 8%
- inhibition at 1 µM [22]: 0%
- inhibition at 1 µM [23]: 0%
- inhibition at 1 µM [24]: 0%
- inhibition at 1 µM [25]: 1%
- inhibition at 1 µM [26]: 2%
- inhibition at 1 µM [27]: 3%
- inhibition at 1 µM [28]: 0%
- inhibition at 1 µM [29]: 0%
- inhibition at 1 µM [30]: 0%
- inhibition at 1 µM [31]: 0%
- inhibition at 1 µM [32]: 2%
- inhibition at 1 µM [33]: 0%
- inhibition at 1 µM [35]: 1%
- inhibition at 1 µM [36]: 2%
- inhibition at 1 µM [37]: 0%
- inhibition at 1 µM [38]: 4%
- inhibition at 1 µM [39]: 0%
- inhibition at 1 µM [40]: 0%
- inhibition at 1 µM [41]: 0%
- inhibition at 1 µM [42]: 0%
SMILES: O=C(Nc1nccs1)C(c1cc(F)ccc1O)N1Cc2ccccc2C1=O (stereo not drawn) [EAI045, 2-(5-fluoro-2-hydroxyphenyl)-2-(1-oxo-2,3-dihydro-1H-isoindol-2-yl)-N-(1,3-thiazol-2-yl)acetamide]
- tumor response [34]: failed to respond
